The record followed here is ChEMBL document CHEMBL1155452, “Oncocin (VDKPPYLPRPRPPRRIYNR-NH2): a novel antibacterial peptide optimized against gram-negative human pathogens” (J Med Chem, 2010).

Data set [1] concerns Escherichia coli. As to the kind of experiment: Antimicrobial activity against Escherichia coli 205024 after 20 hrs by broth microdilution method. Type of data set: functional. Particulars: Escherichia coli, 205024, 20 h. The essentials:
(§1)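 Pathogens grown overnight on Columbia agar. Colonies suspended in 0.9% saline to OD 0.1, diluted 1:300 in 1% TSB, final (1-2) × 10^5 cfu/well. Peptides 2-fold serially diluted in 1% TSB from 128 to typically 0.5 μg/mL. Incubation at 37 °C; A595 read after 20 ± 2 h. MIC is the lowest concentration with absorbance not above medium only. Triplicate.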

Data set [2] concerns Escherichia coli. As to the kind of experiment: Antimicrobial activity against Escherichia coli 70419002 after 20 hrs by broth microdilution method. Type of data set: functional. Particulars: Escherichia coli, 70419002, 20 h. In outline:
as §1
(In broth dilution the organism is exposed to a series of concentrations in liquid medium.)

The test system of data set [3] is Pseudomonas aeruginosa. The experiment in a line: Antimicrobial activity against Pseudomonas aeruginosa ATCC 27853 after 20 hrs by broth microdilution method. It counts as functional. Particulars: ATCC 27853, 20 h. The essentials:
(§2)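 Pathogenic strains grown overnight on Columbia agar, colonies suspended in 0.9% saline to OD 0.1, diluted 1:300 in 1% TSB; final (1-2) × 10^5 cfu/well. Peptides 2-fold serially diluted in 1% TSB from 128 μg/mL, typically to 0.5 μg/mL. Incubated 37 °C, absorbance at 595 nm after 20 ± 2 h, in triplicate; MIC = lowest concentration with absorbance not exceeding medium only.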

The subject of data set [4] is Proteus vulgaris. As to the kind of experiment: Antimicrobial activity against Proteus vulgaris ICB 9095 after 20 hrs by broth microdilution method. Type of data set: functional. Particulars: ICB 9095, 20 h. In outline: as §1
The subject of data set [5] is Klebsiella pneumoniae. As to the kind of experiment: Antimicrobial activity against Klebsiella pneumoniae 63 after 20 hrs by broth microdilution method. It counts as functional. The settings on record: Klebsiella pneumoniae, 63, 20 h. In outline:
as §2

The subject of data set [6] is Klebsiella pneumoniae. The experiment in a line: Antimicrobial activity against Klebsiella pneumoniae 57 USA after 20 hrs by broth microdilution method. Type of data set: functional. In outline: as §1
Data set [7] relates to Klebsiella pneumoniae. The experiment in a line: Antimicrobial activity against Klebsiella pneumoniae 8085 after 20 hrs by broth microdilution method. It counts as functional. Particulars: Klebsiella pneumoniae, 8085, 20 h. The essentials:
as §1

The subject of data set [8] is Escherichia coli. The experiment in a line: Antimicrobial activity against Escherichia coli 70329001 after 20 hrs by broth microdilution method. It counts as functional. The settings on record: Escherichia coli, 70329001, 20 h. The essentials:
as §1

Data set [9] concerns Klebsiella pneumoniae. The experiment in a line: Antimicrobial activity against Klebsiella pneumoniae ATCC 27799 after 20 hrs by broth microdilution method. It counts as functional. Particulars: ATCC 27799, 20 h. The essentials:
as §2

For data set [10], the system named is Stenotrophomonas. The experiment in a line: Antimicrobial activity against Stenotrophomonas ICB 7789 after 20 hrs by broth microdilution method. Particulars: ICB 7789, 20 h. It counts as functional. In outline: as §1
In data set [11] the test system is Enterobacter cloacae. The experiment in a line: Antimicrobial activity against Enterobacter cloacae Ha185 after 20 hrs by broth microdilution method. Type of data set: functional. The settings on record: Ha185, 20 h. The essentials: as §2
In data set [12] the test system is Escherichia coli. The experiment in a line: Antimicrobial activity against Escherichia coli Neumann after 20 hrs by broth microdilution method. Type of data set: functional. In outline:
as §1

The subject of data set [13] is Serum. As to the kind of experiment: Stability in 25% mouse serum assessed as peptide-12 level at 75 ug/ml after 2 hrs by MALDI-TOF-MS analysis. It counts as ADME, cell-free. In outline: (§3)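 Peptide at 75 μg/mL final in pooled mouse serum (undiluted or 25% v:v aqueous), 37 °C. Triplicate aliquots taken at 0, 30, 60, 120 and 240 min and precipitated with 3% TCA on ice for 10 min. Supernatant neutralized with NaOH and analysed by RP-HPLC on C18 with TFA-containing gradient. Amounts expressed relative to 0 min; metabolites identified by MALDI-TOF-MS.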

In data set [14] the test system is HeLa. The experiment in a line: Cytotoxicity against human HeLa cells at 600 ug/ml after 24 hrs by MTT assay. Type of data set: cell-based. In outline: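 HeLa (1.5 × 10^4/well, seeded overnight) or SH-SY5Y (2 × 10^4/well, differentiated 5 days with 10 μM trans-retinoic acid) in DMEM/Ham's F-12 with 5% or 15% FBS. Peptide added at 600 μg/mL for 24 h at 37 °C, 5% CO2. MTT 0.5 mg/mL for 4 h, then SDS/HCl for 16 h; A590 read against 650 nm. Normalized to PBS (100%); DMSO 12% as positive control.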
Background: Tetrazolium assays rely on reduction of a dye to a coloured formazan, in cell work by metabolically active cells.

Data set [15] deals with Serum. As to the kind of experiment: Stability in 25% mouse serum assessed as peptide-12 level at 75 ug/ml after 30 mins by MALDI-TOF-MS analysis. Particulars: 0.5 h. Type of data set: ADME, cell-free. In outline: as §3
Data set [16] relates to Escherichia coli. As to the kind of experiment: Antimicrobial activity against Escherichia coli 70430001 after 20 hrs by broth microdilution method. It counts as functional. The settings on record: Escherichia coli, 70430001, 20 h. In outline: as §1
In data set [17] the test system is Pseudomonas aeruginosa. The experiment in a line: Antimicrobial activity against Pseudomonas aeruginosa Walter after 20 hrs by broth microdilution method. Type of data set: functional. In outline: as §2
In data set [18] the test system is Micrococcus luteus. The experiment in a line: Antibacterial activity against Micrococcus luteus ATCC 10240 after 20 hrs by broth microdilution assay. The settings on record: ATCC 10240, 20 h. It counts as functional. The essentials:
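Nutrient-broth overnight cultures diluted in 1% TSB; E. coli BL21AI 7.5 × 10^5 cells/well, M. luteus ATCC 10240 2 × 10^6 cells/well. Peptides serially 2-fold diluted in 1% TSB from 128 to typically 0.5 μg/mL. Incubation at 37 °C; A595 read after 20 ± 2 h. MIC is the lowest concentration with absorbance not above medium only. Triplicate.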

In data set [19] the test system is Klebsiella pneumoniae. The experiment in a line: Antimicrobial activity against Klebsiella pneumoniae DSM 681 after 20 hrs by broth microdilution method. Type of data set: functional. Particulars: DSM 681, 20 h. The essentials: as §1
Data set [20] relates to Pseudomonas aeruginosa. The experiment in a line: Antimicrobial activity against Pseudomonas aeruginosa 61118003 after 20 hrs by broth microdilution method. It counts as functional. The settings on record: Pseudomonas aeruginosa, 61118003, 20 h. The essentials: as §2
In data set [21] the test system is Acinetobacter baumannii. The experiment in a line: Antimicrobial activity against Acinetobacter baumannii ICB 14073 after 20 hrs by broth microdilution method. Type of data set: functional. Particulars: ICB 14073, 20 h. In outline:
as §1

The MIC is the least concentration at which growth counts as inhibited. A low value points to a more susceptible organism. As to H-VDKPPYLPRPRPPRRIYNR-NH2 [ONCOCIN], the MIC in [1] is 4 µg/mL; in data set [2], 8 µg/mL; in data set [3], 4 µg/mL; in [4] it was 4 µg/mL; in data set [5], 8 µg/mL; in [6] it was 0.25 µg/mL. The MIC in data set [7] is 0.5 µg/mL; in data set [8] it was 1 µg/mL; in data set [9] it was 1 µg/mL; in data set [10], 32 µg/mL; in data set [11], 0.5 µg/mL; in data set [12], 2 µg/mL. The MIC stood at 1 µg/mL in [16]; 8 µg/mL in data set [17]; 8 µg/mL in data set [18]; 0.25 µg/mL in data set [19]; 2 µg/mL in data set [20]; 2 µg/mL in data set [21]. Besides, the results for the Activity in data set [13], in data set [14] and in [15] were 20%, “Non-toxic” and 10%, respectively.
